From ChEMBL document CHEMBL1129512, “Studies on the mechanism of phosphatidylinositol 3-kinase inhibition by wortmannin and related analogs” (J Med Chem, 1996)
pIC50: −log10 of the molar value. Several values for one entry are separate records, joined by “and”; a condition that tells them apart may be missing. Equal entries are not always repeated.

Columns and labels:
Mus musculus [1] = assay: In vivo inhibition of tumor growth in C3H Mammary model was evaluated at dose 0.50 mg/kg peroral administration; assay type: functional; conditions: route oral
How it was run: (§1)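 Murine tumours were serially passaged as tumour fragments, implanted s.c. by trochar in the axillary region. Daily oral dosing began 1 day after implant, as a suspension in 2.5% emulphor EL-620 in 0.9% NaCl. There were 10 randomized mice per group. Tumours were measured by caliper the day after the last dose, with weight = length × width² × 0.5. Inhibition was 100 × (1 − mean treated/mean control weight). A group was toxic if lethality was >25%.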

Mus musculus [2] = assay: In vivo inhibition of tumor growth in C3H Mammary model was evaluated at dose 1.0 mg/kg peroral administration; assay type: functional; conditions: route oral; how it was run: as §1
[3] = In vitro inhibitory activity against Phosphatidylinositol 3-Kinase
How it was run: (§2)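 Purified PI 3-kinase from bovine brain was used as the enzyme source. Results are reported as IC50 values.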

Mus musculus [4] = assay: In vivo inhibition of tumor growth in C3H Mammary model was evaluated at dose 5.0 mg/kg peroral administration; range is 60-79%; assay type: functional; conditions: route oral
How it was run: (§3)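 Murine C3H mammary tumour fragments were implanted subcutaneously by trochar in the axillary region, in groups of 10 randomized mice. Oral dosing started 1 day after implant, daily ×10, as a suspension in 2.5% emulphor EL-620 in 0.9% NaCl (water for one analog). Tumour weight, calculated as length×width²×0.5 from calipers, was measured the day after the last dose. Percent inhibition was calculated versus controls. Groups with >25% lethality were scored toxic.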

[5] = Inhibition of Phosphatidylinositol 3-Kinase; how it was run: as §2
Mus musculus [6] = assay: In vivo inhibition of tumor growth in C3H Mammary model was evaluated at dose 10 mg/kg peroral administration; assay type: functional; conditions: route oral; how it was run: as §3
Mus musculus [7] = assay: In vivo inhibition of tumor growth in X-5563 plasma cell myeloma model was evaluated at dose 1.25 mg/kg peroral administration; assay type: functional; conditions: route oral
Homo sapiens [8] = assay: In vivo inhibition of tumor growth PANC-1 pancreatic model was evaluated at dose 1.50 mg/kg peroral administration; assay type: functional; conditions: route oral
How it was run: (§4)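 Human xenograft fragments were implanted s.c. via trochar in the axillary region of mice. Daily oral dosing began 7 days after implant, as a suspension in 2.5% emulphor EL-620 in 0.9% NaCl. There were 10 randomized mice per group. Tumours were measured by caliper 5 days after the last dose, with weight = length × width² × 0.5. Inhibition was 100 × (1 − treated/control mean weight), and toxic meant lethality >25%.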

Mus musculus [9] = assay: In vivo inhibition of tumor growth in 6C3HED lymphosarcomal was evaluated at dose 0.75 mg/kg peroral administration; assay type: functional; conditions: route oral; how it was run: as §1
Homo sapiens [10] = assay: In vivo inhibition of tumor growth in HC1 colon model was evaluated at dose 0.75 mg/kg peroral administration; assay type: functional; conditions: route oral
How it was run: (§5)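 HC1 colon and IGROV1 ovarian xenografts were implanted s.c. as fragments by axillary trochar. Daily oral dosing started 14 days after implant, as a suspension in 2.5% emulphor EL-620/0.9% NaCl. Groups were 10 randomized mice.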

Homo sapiens [11] = assay: In vivo inhibition of tumor growth in PACA-2 pancreatic model was evaluated at dose 0.75 mg/kg peroral administration; assay type: functional; conditions: route oral; how it was run: as §4
Homo sapiens [12] = assay: In vivo inhibition of tumor growth in CX-1 colon model was evaluated at dose 0.75 mg/kg peroral administration; assay type: functional; conditions: route oral; how it was run: as §4
Mus musculus [13] = assay: In vivo inhibition of tumor growth in C-26 colon model was evaluated dose 1.50 mg/kg peroral administration; assay type: functional; conditions: route oral; how it was run: as §1
Mus musculus [14] = assay: IIn vivo inhibition of tumor growth in B-16 melanoma model was evaluated by inhibition of tumor growth at dose 0.75 mg/kg peroral administration; assay type: functional; conditions: B16, route oral; how it was run: as §1
Homo sapiens [15] = assay: In vivo inhibition of tumor growth MX-1 mammary model was evaluated at dose 1.50 mg/kg peroral administration; assay type: functional; conditions: route oral
Homo sapiens [16] = assay: In vivo inhibition of tumor growth in BXPC-3 pancreatic model was evaluated at dose 0.75 mg/kg peroral administration; range is 60-79%; assay type: functional; conditions: route oral; how it was run: as §4
Homo sapiens [17] = assay: In vivo inhibition of tumor growth in HC1 colon model was evaluated at dose 1.50 mg/kg peroral administration; assay type: functional; conditions: route oral; how it was run: as §5
Mus musculus [18] = assay: In vivo inhibition of tumor growth in C3H Mammary model was evaluated at dose 2.50 mg/kg peroral administration; assay type: functional; conditions: route oral; how it was run: as §1
Mus musculus [19] = assay: In vivo inhibition of tumor growth in M-5076 ovarian model was evaluated at dose 1.50 mg/kg peroral administration; assay type: functional; conditions: M5076, route oral
How it was run: (§6)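 For the murine M-5076 ovarian tumour, fragments were implanted s.c. by trochar in the axilla. Daily oral dosing began 5 days after implant, as a suspension in 2.5% emulphor EL-620/0.9% NaCl. There were 10 randomized mice per group.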

Mus musculus [20] = assay: In vivo inhibition of tumor growth in C3H Mammary model was evaluated at dose 1.25 mg/kg peroral administration; range is 60-79%; assay type: functional; conditions: route oral; how it was run: as §1
Homo sapiens [21] = assay: In vivo inhibition of tumor growth in IGROV1 ovarian model was evaluated at dose 1.50 mg/kg peroral administration; assay type: functional; conditions: IGROV-1, route oral; how it was run: as §5
Homo sapiens [22] = assay: In vivo toxicity against PI 3-Kinase in GC3 colon model was evaluated by inhibition of tumor growth at dose 0.75 mg/kg peroral administration; assay type: functional; conditions: route oral; how it was run: as §4
Homo sapiens [23] = assay: In vivo inhibition of tumor growth in VRC5 colon model was evaluated at dose 1.50 mg/kg peroral administration; assay type: functional; conditions: route oral
Mus musculus [24] = assay: In vivo inhibition of tumor growth B-16 melanoma model was evaluated at dose 1.50 mg/kg peroral administration; assay type: functional; conditions: B16, route oral; how it was run: as §1
Mus musculus [25] = assay: In vivo inhibition of tumor growth in C-26 colon model was evaluated dose 0.75 mg/kg peroral administration; assay type: functional; conditions: route oral; how it was run: as §1
Mus musculus [26] = assay: In vivo inhibition of tumor growth in 6C3HED lymphosarcomal was evaluated at dose 1.50 mg/kg peroral administration; assay type: functional; conditions: route oral; how it was run: as §1
Homo sapiens [27] = assay: In vivo inhibition of tumor growth in PACA-2 pancreatic model was evaluated at dose 1.50 mg/kg peroral administration; assay type: functional; conditions: route oral; how it was run: as §4
Mus musculus [28] = assay: In vivo inhibition of tumor growth in M-5076 ovarian model was evaluated at dose 0.75 mg/kg peroral administration; assay type: functional; conditions: M5076, route oral; how it was run: as §6
Mus musculus [29] = assay: In vivo inhibition of tumor growth in Lewis lung model was evaluated at dose 1.50 mg/kg peroral administration; assay type: functional; conditions: route oral; how it was run: as §1
Homo sapiens [30] = assay: In vivo inhibition of tumor growth IGROV1 ovarian model was evaluated at dose 0.75 mg/kg peroral administration; assay type: functional; conditions: IGROV-1, route oral; how it was run: as §5
Homo sapiens [31] = assay: In vivo inhibition of tumor growth in BXPC-3 pancreatic model was evaluated at dose 1.50 mg/kg peroral administration; assay type: functional; conditions: route oral; how it was run: as §4
Homo sapiens [32] = assay: In vivo inhibition of tumor growth in LX-1 lung model was evaluated at dose 0.75 mg/kg peroral administration; assay type: functional; conditions: route oral; how it was run: as §4
Mus musculus [33] = assay: In vivo inhibition of tumor growth in Lewis lung model was evaluated at dose 0.75 mg/kg peroral administration; assay type: functional; conditions: route oral; how it was run: as §1
Homo sapiens [34] = assay: In vivo inhibition of tumor growth in GC3 colon model was evaluated at dose 0.38 mg/kg peroral administration; assay type: functional; conditions: route oral; how it was run: as §4
Homo sapiens [35] = assay: In vivo inhibition of tumor growth in PANC-1 pancreatic model was evaluated at dose 0.75 mg/kg peroral administration; assay type: functional; conditions: route oral; how it was run: as §4
Homo sapiens [36] = assay: In vivo inhibition of tumor growth in CX-1 colon model was evaluated at dose 1.50 mg/kg peroral administration; assay type: functional; conditions: route oral; how it was run: as §4
Homo sapiens [37] = assay: In vivo inhibition of tumor growth in MX-1 mammary model was evaluated at dose 0.75 mg/kg peroral administration; assay type: functional; conditions: route oral
Homo sapiens [38] = assay: In vivo inhibition of tumor growth in LX-1 lung model was evaluated at dose 0.38 mg/kg peroral administration; assay type: functional; conditions: route oral; how it was run: as §4
Homo sapiens [39] = assay: In vivo inhibition of tumor growth in VRC5 colon model was evaluated at dose 0.75 mg/kg peroral administration; assay type: functional; conditions: route oral

With `COC[C@H]1OC(=O)c2coc3c2[C@@]1(C)C1=C(C3=O)[C@@H]2CC[C@H](O)[C@@]2(C)C[C@H]1OC(C)=O` the inhibition in vivo at 0.5 mg/kg (Mus musculus [1]) was < 60%, the inhibition in vivo at 1 mg/kg (Mus musculus [2]) was > 25% and the pIC50 [3] was 9.30.

In the case of `CC/N=C/C1=C(O)O[C@H](COC)[C@@]2(C)C1=C(O)C(=O)C1=C2[C@H](OC(C)=O)C[C@]2(C)C(=O)CC[C@@H]12`, the pIC50 [3] was < 6.30.

With `COC[C@H]1OC(=O)c2c(C)oc3c2[C@@]1(C)C1=C(C3=O)[C@@H]2CCC(=O)[C@@]2(C)C[C@H]1OC(C)=O` the pIC50 [3] was < 6.30.

With `COC[C@H]1OC(=O)c2coc3c2[C@@]1(C)C1=C(C3=O)[C@@H]2CC=C(OC(C)=O)[C@@]2(C)C[C@H]1OC(C)=O` the pIC50 [3] was 7.23.

With `CCC/N=C\C1=C(O)O[C@H](COC)[C@@]2(C)C1=C(O)C(=O)C1=C2[C@H](OC(C)=O)C[C@]2(C)C(=O)CC[C@@H]12` the pIC50 [3] was < 6.30.

For `CCN(/C=C1\C(=O)O[C@H](COC)[C@@]2(C)C1=C(O)C(=O)C1=C2[C@H](OC(C)=O)C[C@]2(C)C(=O)CC[C@@H]12)CC`, the inhibition in vivo at 5 mg/kg (Mus musculus [4]) was 79%, the pIC50 [5] was 7.10 and the inhibition in vivo at 10 mg/kg (Mus musculus [6]) was > 25%.

`COC[C@H]1OC(=O)C2=CCOC3=C2[C@@]1(C)C1=C(C3=O)[C@@H]2CCC(=O)[C@@]2(C)C[C@H]1OC(C)=O` gave a pIC50 [3] of 6.57.

In the case of `COC[C@H]1OC(=O)C23CC2COC2=C3[C@@]1(C)C1=C(C2=O)[C@@H]2CCC(=O)[C@@]2(C)C[C@H]1OC(C)=O` (stereo partly specified), the pIC50 [3] was < 6.30.

In the case of `COC[C@H]1OC(=O)c2coc3c2[C@@]1(C)C1=C(C3=O)[C@@H]2CCC(=O)[C@@]2(C)C[C@H]1OC(C)=O` [WORTMANNIN], the Inhibition (Mus musculus [7]) was <60% and >25%, the inhibition in vivo at 1.5 mg/kg (Homo sapiens [8]) was > 25% and the inhibition in vivo at 0.75 mg/kg (Mus musculus [9]) was < 60%. The inhibition in vivo at 0.75 mg/kg (Homo sapiens [10]) was < 60%, the inhibition in vivo at 0.75 mg/kg (Homo sapiens [11]) was < 60% and the inhibition in vivo at 0.75 mg/kg (Homo sapiens [12]) was < 60%. For the same compound, the inhibition in vivo at 1.5 mg/kg (Mus musculus [13]) was > 25%, the inhibition in vivo at 0.75 mg/kg (Mus musculus [14]) was < 60% and the inhibition in vivo at 1.5 mg/kg (Homo sapiens [15]) was > 25%. The inhibition in vivo at 0.75 mg/kg (Homo sapiens [16]) was 79%, the inhibition in vivo at 1.5 mg/kg (Homo sapiens [17]) was > 25% and the inhibition in vivo at 2.5 mg/kg (Mus musculus [18]) was > 25%. For the same compound, the inhibition in vivo at 1.5 mg/kg (Mus musculus [19]) was > 25%, the inhibition in vivo at 1.25 mg/kg (Mus musculus [20]) was 79% and the inhibition in vivo at 1.5 mg/kg (Homo sapiens [21]) was > 25%. The inhibition in vivo at 0.75 mg/kg (Homo sapiens [22]) was > 25%, the inhibition in vivo at 1.5 mg/kg (Homo sapiens [23]) was > 25% and the inhibition in vivo at 1.5 mg/kg (Mus musculus [24]) was > 25%. For the same compound, the inhibition in vivo at 0.75 mg/kg (Mus musculus [25]) was < 60%, the inhibition in vivo at 1.5 mg/kg (Mus musculus [26]) was > 25% and the inhibition in vivo at 1.5 mg/kg (Homo sapiens [27]) was > 25%. For the same compound, the inhibition in vivo at 0.75 mg/kg (Mus musculus [28]) was < 60%, the inhibition in vivo at 1.5 mg/kg (Mus musculus [29]) was > 25% and the inhibition in vivo at 0.75 mg/kg (Homo sapiens [30]) was < 60%. For the same compound, the inhibition in vivo at 1.5 mg/kg (Homo sapiens [31]) was > 25%, the pIC50 [3] was 8.38 and the inhibition in vivo at 0.75 mg/kg (Homo sapiens [32]) was > 25%. For the same compound, the inhibition in vivo at 0.75 mg/kg (Mus musculus [33]) was < 60%, the inhibition in vivo at 0.38 mg/kg (Homo sapiens [34]) was > 25% and the inhibition in vivo at 0.75 mg/kg (Homo sapiens [35]) was < 60%. For the same compound, the inhibition in vivo at 1.5 mg/kg (Homo sapiens [36]) was > 25%, the inhibition in vivo at 0.75 mg/kg (Homo sapiens [37]) was < 60% and the inhibition in vivo at 0.38 mg/kg (Homo sapiens [38]) was < 60%. For the same compound, the inhibition in vivo at 0.75 mg/kg (Homo sapiens [39]) was < 60%.
